Broadly, the inhibition is how much of the control response was suppressed.

Peptide text beside a SMILES is read from it.

A short description of assay [1]: Inhibition of Plasmodium falciparum falcipain-2 after 12 hrs by fluorescence spectroscopy-based on-bead assay. More on the design: concentration or dose not given beside the values. To be noted: concentration not given here. The essentials:
(§1)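 Library members on resin (PEGA, theoretical loading 0.40 mmol/g; added as DMSO suspension, 0.64 mM final inhibitor) preincubated with enzyme 12 h, then Cbz-Phe-Arg-AMC 40 μM added; AMC release followed by fluorescence (ex 380/em 460 nm). Kinetics compared with inhibitor-free amino-PEGA resin.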

Assay [2] deals with Rhodesain (Trypanosoma brucei rhodesiense) (UniProt Q95PM0). The assay can be described thus: Inhibition of Trypanosoma brucei rhodesiense rhodesain after 12 hrs by fluorescence spectroscopy-based on-bead assay. Also noted: concentration or dose not given beside the values. To be noted: concentration not given here. A digest of the protocol: as §1
Rhodesain (Trypanosoma brucei rhodesiense), sequence (Q95PM0 1-450): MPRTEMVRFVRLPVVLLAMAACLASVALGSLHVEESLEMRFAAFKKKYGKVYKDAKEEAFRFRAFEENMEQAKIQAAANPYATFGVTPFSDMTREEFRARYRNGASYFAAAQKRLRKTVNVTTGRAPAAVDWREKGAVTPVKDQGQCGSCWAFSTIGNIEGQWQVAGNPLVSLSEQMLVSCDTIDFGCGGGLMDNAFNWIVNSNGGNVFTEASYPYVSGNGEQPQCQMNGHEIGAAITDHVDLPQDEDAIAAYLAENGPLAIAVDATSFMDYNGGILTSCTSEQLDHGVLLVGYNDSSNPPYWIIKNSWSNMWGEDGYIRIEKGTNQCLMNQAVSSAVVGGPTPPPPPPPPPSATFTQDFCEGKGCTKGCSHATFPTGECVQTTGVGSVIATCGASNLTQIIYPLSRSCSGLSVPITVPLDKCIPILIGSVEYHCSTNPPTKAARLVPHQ

In the case of `CC(C)[C@H](NC(=O)[C@@H](NC(=O)[C@H](Cc1ccccc1)NC(=O)[C@H](Cc1ccccc1)NC(=O)/C=C/C(=O)N[C@@H](C)C(=O)NCC(=O)N[C@@H](Cc1ccccc1)C(=O)O)C(C)C)C(N)=O` (HELM PEPTIDE1{[C[C@H](NC(=O)/C=C/C(=O)[*:2])C(=O)NCC(=O)N[C@@H](Cc1ccccc1)C(=O)O].F.F.V.V.[am]}$$$$V2.0), the values for the inhibition in assay [1] and in assay [2] were 37% and 38%, respectively.
The matching figures for `CC[C@H](C)[C@H](NC(=O)[C@H](Cc1ccccc1)NC(=O)/C=C/C(=O)N[C@@H](C)C(=O)NCC(=O)N[C@@H](Cc1ccccc1)C(=O)O)C(=O)N[C@@H](C)C(=O)N[C@H](C(N)=O)C(C)C` (HELM PEPTIDE1{[C[C@H](NC(=O)/C=C/C(=O)[*:2])C(=O)NCC(=O)N[C@@H](Cc1ccccc1)C(=O)O].F.I.A.V.[am]}$$$$V2.0): 29% and 40%.
The matching figures for `CC[C@H](C)[C@H](NC(=O)[C@H](Cc1ccccc1)NC(=O)/C=C/C(=O)N[C@@H](C)C(=O)NCC(=O)N[C@@H](Cc1ccccc1)C(=O)O)C(=O)N[C@@H](CC(C)C)C(=O)N[C@H](C(N)=O)C(C)C` (HELM PEPTIDE1{[C[C@H](NC(=O)/C=C/C(=O)[*:2])C(=O)NCC(=O)N[C@@H](Cc1ccccc1)C(=O)O].F.I.L.V.[am]}$$$$V2.0): 51% and 61%.
The corresponding values for `CC[C@H](C)[C@H](NC(=O)[C@H](Cc1ccccc1)NC(=O)/C=C/C(=O)N[C@@H](C)C(=O)NCC(=O)N[C@@H](Cc1ccccc1)C(=O)O)C(=O)N[C@H](C(=O)N[C@H](C(N)=O)C(C)C)C(C)C` (HELM PEPTIDE1{[C[C@H](NC(=O)/C=C/C(=O)[*:2])C(=O)NCC(=O)N[C@@H](Cc1ccccc1)C(=O)O].F.I.V.V.[am]}$$$$V2.0) are 45% and 43%.
On to `CC(C)C[C@H](NC(=O)[C@H](Cc1ccccc1)NC(=O)/C=C/C(=O)N[C@@H](C)C(=O)NCC(=O)N[C@@H](Cc1ccccc1)C(=O)O)C(=O)N[C@@H](C)C(=O)N[C@H](C(N)=O)C(C)C` (HELM PEPTIDE1{[C[C@H](NC(=O)/C=C/C(=O)[*:2])C(=O)NCC(=O)N[C@@H](Cc1ccccc1)C(=O)O].F.L.A.V.[am]}$$$$V2.0), for which the inhibition in assay [1] was determined as 45%; in assay [2], 49%.
`CC(C)C[C@H](NC(=O)[C@H](Cc1ccccc1)NC(=O)/C=C/C(=O)N[C@@H](C)C(=O)NCC(=O)N[C@@H](Cc1ccccc1)C(=O)O)C(=O)N[C@@H](CC(C)C)C(=O)N[C@H](C(N)=O)C(C)C` (HELM PEPTIDE1{[C[C@H](NC(=O)/C=C/C(=O)[*:2])C(=O)NCC(=O)N[C@@H](Cc1ccccc1)C(=O)O].F.L.L.V.[am]}$$$$V2.0): the inhibition in assay [1] is 62%; in assay [2], 69%.
`CC(C)C[C@H](NC(=O)[C@H](Cc1ccccc1)NC(=O)/C=C/C(=O)N[C@@H](C)C(=O)NCC(=O)N[C@@H](Cc1ccccc1)C(=O)O)C(=O)N[C@H](C(=O)N[C@H](C(N)=O)C(C)C)C(C)C` (HELM PEPTIDE1{[C[C@H](NC(=O)/C=C/C(=O)[*:2])C(=O)NCC(=O)N[C@@H](Cc1ccccc1)C(=O)O].F.L.V.V.[am]}$$$$V2.0): the figures for the inhibition in assay [1] and in assay [2] were 36% and 45%, respectively.
The matching figures for `CC(C)[C@H](NC(=O)[C@H](C)NC(=O)[C@@H](NC(=O)[C@H](Cc1ccccc1)NC(=O)/C=C/C(=O)N[C@@H](C)C(=O)NCC(=O)N[C@@H](Cc1ccccc1)C(=O)O)C1CCCCC1)C(N)=O` (HELM PEPTIDE1{[C[C@H](NC(=O)/C=C/C(=O)[*:2])C(=O)NCC(=O)N[C@@H](Cc1ccccc1)C(=O)O].F.[O=C([C@@H](N[*:1])C1CCCCC1)[*:2]].A.V.[am]}$$$$V2.0): 29% and 21%.
Take `CC(C)C[C@H](NC(=O)[C@@H](NC(=O)[C@H](Cc1ccccc1)NC(=O)/C=C/C(=O)N[C@@H](C)C(=O)NCC(=O)N[C@@H](Cc1ccccc1)C(=O)O)C1CCCCC1)C(=O)N[C@H](C(N)=O)C(C)C` (HELM PEPTIDE1{[C[C@H](NC(=O)/C=C/C(=O)[*:2])C(=O)NCC(=O)N[C@@H](Cc1ccccc1)C(=O)O].F.[O=C([C@@H](N[*:1])C1CCCCC1)[*:2]].L.V.[am]}$$$$V2.0): the inhibition in assay [1] was 56%; in assay [2], 49%.
Take `CC(C)[C@H](NC(=O)[C@@H](NC(=O)[C@@H](NC(=O)[C@H](Cc1ccccc1)NC(=O)/C=C/C(=O)N[C@@H](C)C(=O)NCC(=O)N[C@@H](Cc1ccccc1)C(=O)O)C1CCCCC1)C(C)C)C(N)=O` (HELM PEPTIDE1{[C[C@H](NC(=O)/C=C/C(=O)[*:2])C(=O)NCC(=O)N[C@@H](Cc1ccccc1)C(=O)O].F.[O=C([C@@H](N[*:1])C1CCCCC1)[*:2]].V.V.[am]}$$$$V2.0): the inhibition in assay [1] worked out at 45%; in assay [2] it was 49%.
The matching figures for `CC(C)[C@H](NC(=O)[C@H](C)NC(=O)[C@@H](NC(=O)[C@H](Cc1ccccc1)NC(=O)/C=C/C(=O)N[C@@H](C)C(=O)NCC(=O)N[C@@H](Cc1ccccc1)C(=O)O)c1ccccc1)C(N)=O` (HELM PEPTIDE1{[C[C@H](NC(=O)/C=C/C(=O)[*:2])C(=O)NCC(=O)N[C@@H](Cc1ccccc1)C(=O)O].F.[Phg].A.V.[am]}$$$$V2.0): 34% and 47%.
The corresponding values for `CC(C)C[C@H](NC(=O)[C@@H](NC(=O)[C@H](Cc1ccccc1)NC(=O)/C=C/C(=O)N[C@@H](C)C(=O)NCC(=O)N[C@@H](Cc1ccccc1)C(=O)O)c1ccccc1)C(=O)N[C@H](C(N)=O)C(C)C` (HELM PEPTIDE1{[C[C@H](NC(=O)/C=C/C(=O)[*:2])C(=O)NCC(=O)N[C@@H](Cc1ccccc1)C(=O)O].F.[Phg].L.V.[am]}$$$$V2.0) are 53% and 68%.
The matching figures for `CC(C)[C@H](NC(=O)[C@@H](NC(=O)[C@@H](NC(=O)[C@H](Cc1ccccc1)NC(=O)/C=C/C(=O)N[C@@H](C)C(=O)NCC(=O)N[C@@H](Cc1ccccc1)C(=O)O)c1ccccc1)C(C)C)C(N)=O` (HELM PEPTIDE1{[C[C@H](NC(=O)/C=C/C(=O)[*:2])C(=O)NCC(=O)N[C@@H](Cc1ccccc1)C(=O)O].F.[Phg].V.V.[am]}$$$$V2.0): 58% and 77%.
`CC(C)[C@H](NC(=O)[C@H](C)NC(=O)[C@H](Cc1ccccc1)NC(=O)[C@H](CC(N)=O)NC(=O)/C=C/C(=O)N[C@@H](C)C(=O)NCC(=O)N[C@@H](Cc1ccccc1)C(=O)O)C(N)=O` (HELM PEPTIDE1{[C[C@H](NC(=O)/C=C/C(=O)[*:2])C(=O)NCC(=O)N[C@@H](Cc1ccccc1)C(=O)O].N.F.A.V.[am]}$$$$V2.0): the inhibition came out at 25% in assay [1] and 47% in assay [2].
The corresponding values for `CC(C)C[C@H](NC(=O)[C@H](Cc1ccccc1)NC(=O)[C@H](CC(N)=O)NC(=O)/C=C/C(=O)N[C@@H](C)C(=O)NCC(=O)N[C@@H](Cc1ccccc1)C(=O)O)C(=O)N[C@H](C(N)=O)C(C)C` (HELM PEPTIDE1{[C[C@H](NC(=O)/C=C/C(=O)[*:2])C(=O)NCC(=O)N[C@@H](Cc1ccccc1)C(=O)O].N.F.L.V.[am]}$$$$V2.0) are 58% and 64%.
Regarding `CC(C)[C@H](NC(=O)[C@@H](NC(=O)[C@H](Cc1ccccc1)NC(=O)[C@H](CC(N)=O)NC(=O)/C=C/C(=O)N[C@@H](C)C(=O)NCC(=O)N[C@@H](Cc1ccccc1)C(=O)O)C(C)C)C(N)=O` (HELM PEPTIDE1{[C[C@H](NC(=O)/C=C/C(=O)[*:2])C(=O)NCC(=O)N[C@@H](Cc1ccccc1)C(=O)O].N.F.V.V.[am]}$$$$V2.0), the inhibition amounted to 54% in assay [1] and 53% in assay [2].
For the molecule `CC[C@H](C)[C@H](NC(=O)[C@H](CC(N)=O)NC(=O)/C=C/C(=O)N[C@@H](C)C(=O)NCC(=O)N[C@@H](Cc1ccccc1)C(=O)O)C(=O)N[C@@H](C)C(=O)N[C@H](C(N)=O)C(C)C` (HELM PEPTIDE1{[C[C@H](NC(=O)/C=C/C(=O)[*:2])C(=O)NCC(=O)N[C@@H](Cc1ccccc1)C(=O)O].N.I.A.V.[am]}$$$$V2.0), the results for the inhibition in assay [1] and in assay [2] were 38% and 17%, respectively.
The corresponding values for `CC[C@H](C)[C@H](NC(=O)[C@H](CC(N)=O)NC(=O)/C=C/C(=O)N[C@@H](C)C(=O)NCC(=O)N[C@@H](Cc1ccccc1)C(=O)O)C(=O)N[C@@H](CC(C)C)C(=O)N[C@H](C(N)=O)C(C)C` (HELM PEPTIDE1{[C[C@H](NC(=O)/C=C/C(=O)[*:2])C(=O)NCC(=O)N[C@@H](Cc1ccccc1)C(=O)O].N.I.L.V.[am]}$$$$V2.0) are 47% and 60%.
The corresponding values for `CC[C@H](C)[C@H](NC(=O)[C@H](CC(N)=O)NC(=O)/C=C/C(=O)N[C@@H](C)C(=O)NCC(=O)N[C@@H](Cc1ccccc1)C(=O)O)C(=O)N[C@H](C(=O)N[C@H](C(N)=O)C(C)C)C(C)C` (HELM PEPTIDE1{[C[C@H](NC(=O)/C=C/C(=O)[*:2])C(=O)NCC(=O)N[C@@H](Cc1ccccc1)C(=O)O].N.I.V.V.[am]}$$$$V2.0) are 33% and 21%.
The matching figures for `CC(C)C[C@H](NC(=O)[C@H](CC(N)=O)NC(=O)/C=C/C(=O)N[C@@H](C)C(=O)NCC(=O)N[C@@H](Cc1ccccc1)C(=O)O)C(=O)N[C@@H](C)C(=O)N[C@H](C(N)=O)C(C)C` (HELM PEPTIDE1{[C[C@H](NC(=O)/C=C/C(=O)[*:2])C(=O)NCC(=O)N[C@@H](Cc1ccccc1)C(=O)O].N.L.A.V.[am]}$$$$V2.0): 33% and 42%.
Consider `CC(C)C[C@H](NC(=O)[C@H](CC(N)=O)NC(=O)/C=C/C(=O)N[C@@H](C)C(=O)NCC(=O)N[C@@H](Cc1ccccc1)C(=O)O)C(=O)N[C@@H](CC(C)C)C(=O)N[C@H](C(N)=O)C(C)C` (HELM PEPTIDE1{[C[C@H](NC(=O)/C=C/C(=O)[*:2])C(=O)NCC(=O)N[C@@H](Cc1ccccc1)C(=O)O].N.L.L.V.[am]}$$$$V2.0), for which the inhibition was 57% in assay [1] and 59% in assay [2].

The values are drawn from ChEMBL document CHEMBL1155459, “On-bead screening of a combinatorial fumaric acid derived peptide library yields antiplasmodial cysteine protease inhibitors with unusual peptide sequences” (J Med Chem, 2009).
